Test [1] can be described thus: Inhibition of chymotrypsin (unknown origin) using sucAAPFamc substrate preincubated for 10 mins followed by addition of substrate and measured every 30 sec for 60 mins by fluorescence based assay. On the set-up: species or system Homo sapiens. The method in brief:
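Chymotrypsin, 1.5 nM final (added as 15 nM stock), preincubated with inhibitor for 10 min at 30 °C in 100 mM Tris pH 7.8, 10 mM CaCl2. Started with sucAAPFamc (added as 15 μM stock). AMC release read every 30 s for 60 min (ex 350, em 450 nm), in triplicate. IC50 from fitted data.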

For test [2], the target named is T1, Papain (Carica papaya, UniProt P00784).
T1 sequence (P00784 whole entry): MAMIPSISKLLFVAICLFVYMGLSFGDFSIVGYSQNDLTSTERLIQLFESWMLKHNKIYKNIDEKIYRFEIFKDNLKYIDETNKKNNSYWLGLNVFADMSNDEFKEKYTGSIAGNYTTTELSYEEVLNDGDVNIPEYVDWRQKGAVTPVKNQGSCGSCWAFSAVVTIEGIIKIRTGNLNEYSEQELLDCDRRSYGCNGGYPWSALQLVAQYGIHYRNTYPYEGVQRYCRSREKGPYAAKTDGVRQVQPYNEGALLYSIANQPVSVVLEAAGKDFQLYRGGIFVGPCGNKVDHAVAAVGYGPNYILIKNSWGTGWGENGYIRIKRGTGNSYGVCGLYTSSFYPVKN
Kind of test: Inhibition of papaya papain using cbzFRamc substrate preincubated for 10 mins followed by addition of substrate and measured every 30 sec for 60 mins by fluorescence based assay. The procedure, abridged:
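Papain, 1.5 nM final (added as 15 nM stock), preincubated with inhibitor for 10 min at 30 °C in 50 mM phosphate pH 6.8, 10 mM EDTA, 2 mM DTT. Started with 50 μM cbzFRamc. AMC release read every 30 s for 60 min (ex 350, em 450 nm), in triplicate. IC50 from fitted data.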

Test [3] has as its target T2, Papain (Carica papaya) (UniProt P00784).
T2 sequence (whole entry): T1 sequence (P00784 whole entry)
Put plainly: Binding affinity to papaya papain assessed as change in melting temperature at 200 uM incubated for 15 mins by scanning fluorimetry. The procedure, abridged: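 Melting followed by tryptophan fluorescence at 330 and 350 nm during 1 °C/min heating (differential scanning fluorimetry), run in duplicate. Shift taken as difference from the enzyme's melting point.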

For test [4], the species on record is Homo sapiens. Kind of test: Binding affinity to chymotrypsin (unknown origin) assessed as change in melting temperature at 200 uM incubated for 15 mins by scanning fluorimetry. The procedure, abridged: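 20 μM chymotrypsin held on ice for 15 min with 200 μM inhibitor in 100 mM Tris pH 7.8, 10 mM CaCl2. Melting followed by tryptophan fluorescence at 330 and 350 nm during 1 °C/min heating (differential scanning fluorimetry), run in duplicate. Shift taken as difference from the enzyme's melting point.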

What is called IC50 is the midpoint of a concentration-inhibition curve. As a reminder, the ΔTm is the shift of the melting midpoint relative to a reference.

Consider `CC(C)[C@H](NC(=O)[C@@H](NC(=O)N[C@@H](Cc1ccc(O)cc1)C(=O)O)[C@H]1CCNC(=N)N1)C(=O)N[C@H](C=O)Cc1ccc(O)cc1`, for which the figures for the IC50 in test [1] and in test [2] were 4.8 nM and 6.3 nM, respectively. In addition, the figures for the thermal shift (ΔTm) in test [3] and in test [4] were 0.9 °C and 15.1 °C, respectively.
The corresponding values for `CC(C)[C@H](NC(=O)[C@@H](NC(=O)N[C@@H](Cc1ccc(O)cc1)C(=O)O)[C@H]1CCNC(=N)N1)C(=O)N[C@H](C=O)Cc1ccccc1` are 7 nM, 17.8 nM, 0.9 °C and 13.5 °C.
The corresponding values for `CC(C)[C@H](NC(=O)[C@H](CCCNC(=N)N)NC(=O)N[C@@H](Cc1ccccc1)C(=O)O)C(=O)N[C@H](C=O)CCCNC(=N)N` [ANTIPAIN] are greater than 30000 nM, 3.4 nM, 0.9 °C and 1.7 °C.
The corresponding values for `CC(=O)N[C@@H](CC(C)C)C(=O)N[C@@H](CC(C)C)C(=O)N[C@H](C=O)CCCNC(=N)N` [LEUPEPTIN] are greater than 30000 nM, 2.2 nM, 1 °C and 0.2 °C.

Values taken from ChEMBL document CHEMBL4699532, “Decoding the Papain Inhibitor from Streptomyces mobaraensis as Being Hydroxylated Chymostatin Derivatives: Purification, Structure Analysis, and Putative Biosynthetic Pathway” (J Nat Prod, 2020).
